# Screening results: PubChem, several laboratories
# In the library only some 2.4% were active in any assay of this set; here they are far more common.
# MC4R barr agon: human MC4R agonism via beta-arrestin | P32245 | hit rate 0.98% among 360,000 | activation, % at 8.9 µM | U2OS MC4R beta-arrestin complementation, luminescence; percent of melanotan II response, DMSO zero;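 active means activation above a per-plate cutoff, the mean activation of sample wells on that plate plus 3 SD, cut at about 8% in these data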
# Target sequence (P32245 whole entry, looked up): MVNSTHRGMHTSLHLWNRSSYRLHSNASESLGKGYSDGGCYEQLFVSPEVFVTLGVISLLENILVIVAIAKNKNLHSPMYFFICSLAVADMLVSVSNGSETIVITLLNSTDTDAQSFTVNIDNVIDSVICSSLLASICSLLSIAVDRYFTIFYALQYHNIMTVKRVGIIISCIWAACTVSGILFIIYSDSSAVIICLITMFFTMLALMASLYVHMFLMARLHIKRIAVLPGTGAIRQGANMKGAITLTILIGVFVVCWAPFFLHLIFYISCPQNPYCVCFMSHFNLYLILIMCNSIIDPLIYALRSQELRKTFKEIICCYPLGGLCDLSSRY
# NTR1 agonist: NTR1 (human) agonism; NTR1-U2OS beta-arrestin-GFP spot imaging, agonist mode; activation, % at 20 µM; hit rate 0.17% among 330,000;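 active means activation at or above 40% of the spot to cytoplasm intensity ratio, with at least 20 cells analyzed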;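 further: 0% = DMSO without peptide and 100% = 100 nM NTR1 peptide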
# aDG glyco up: increases alpha dystroglycan glycosylation. Pro5-aDG cells, alpha-DG glycosylation AlphaScreen (IIH6); 0% Pro5, 100% B10-LARGE cell signal. activation, % at 10 µM. hit rate 0.22% among 360,000. AID 624168;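 active means activation of at least 8% versus controls, or a plate z-score of at least 8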;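 further: Pro5 are CHO cells carrying HIG-tagged alpha-DG that lacks glycosylation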
# TbMetRS inhib: Trypanosoma brucei MetRS inhibition; inhibition, % at 11.9 µM; AID 624268; purified T. brucei MetRS, ATP depletion, Kinase-Glo luminescence; hit rate 0.4% among 360,000;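 active means inhibition above a per-plate cutoff of the control wells' mean inhibition plus 3 SD, cut at about 5.5% in these data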;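 further: 0% = DMSO wells median and 100% = median of wells with control inhibitor compound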
#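 assay system = parasite MetRS enzyme | timing = 15 min preincubation, 2 h reaction, all 25 °C | evaluation = percent inhibition relative to median high and low control wells | medium = HEPES buffer containing pyrophosphatase, BSA, spermine, DTT | compound = single dose, 11.9 µM final nominal, 0.9% final DMSO | detection = Kinase-Glo luminescence, ATP depletion format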
# MC4R antag cAMP: antagonists of human melanocortin 4 receptor (MC4R); P32245; MC4R-expressing cells, MTII-stimulated cAMP, LANCE TR-FRET; inhibition, % at 6.5 µM; hit rate 0.48% among 360,000;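 active means inhibition above its plate's cutoff, the mean of tested wells on that plate plus 3 SD, cut at about 29% in these data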;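 further: 0% = Melanotan II alone and 100% = Melanotan II plus saturating MCL0020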
#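 System: U2OS-MC4R stable cell line; Technique: Eu-cAMP/anti-cAMP TR-FRET, emission 671 nm; Repeats: single well per compound; Also added: Melanotan II; Dosing: one concentration, 6.5 µM nominal; Schedule: 30-min compound, 1-h challenge, 1-h detection, room temperature.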
# H9c2 TAG inh: triacylglycerol accumulation inhibition. H9c2 cells, Nile Red lipid (TAG) fluorescence; cells loaded with 200 µM oleic acid. inhibition, % at 12.5 µM. hit rate 0.66% among 230,000;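 active means pattern-corrected inhibition of lipid staining of at least 50% with the nuclear-stain viability signal not falling by more than 50%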;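 further: 0% = DMSO wells and 100% = triacsin C control wells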
# Tb MetRS conf: confirmation of Trypanosoma brucei MetRS inhibitors; inhibition, % at 11.9 µM; AID 624412; hit rate 93% among 1,400; T. brucei MetRS enzyme, luminescence (ATP depletion); shares compounds with TbMetRS inhib; in the data active means inhibition above about 7%
# Jurkat cytotox: counter-screen for T. brucei MetRS inhibitors: Jurkat cell cytotoxicity; Jurkat cells viability, ATP luminescence; AID 624413; inhibition, % at 8.3 µM; shares compounds with TbMetRS inhib; hit rate 12% among 1,400; in the data active means inhibition above about 15%;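 further: 0% = vehicle and 100% = reference inhibitor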
# TbMetRS FP orth: T. brucei MetRS inhibition, orthogonal assay; inhibition, % at 11.9 µM; shares compounds with TbMetRS inhib; purified T. brucei MetRS, fluorescence polarization; AID 651607; hit rate 44% among 1,400; in the data active means inhibition above about 17%;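 further: 0% = vehicle wells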
# Starred values were filed as active, the others as inactive; / = no result given.
SMILES,MC4R barr agon,NTR1 agonist,aDG glyco up,TbMetRS inhib,MC4R antag cAMP,H9c2 TAG inh,Tb MetRS conf,Jurkat cytotox,TbMetRS FP orth
O=C1CCCC(=NNC(=O)c2cc3ccccc3cc2O)C1,-1,-2,0,5.9*,-3,0,24*,1,14
O=C(CSc1nc2ccccc2[nH]1)NCCc1ccc(Cl)cc1,1,0,0,32*,-5,/,37*,1,17*
COc1cccc(C(O)c2nc(-c3cccc(C(F)(F)F)c3)cs2)c1 (configuration not stated),2,/,0,0,4,1,/,/,/
Cc1c(C#N)c(NC(=O)c2cccc(Cl)c2)n(Cc2ccccc2)c1C,0,4,0,-1,5,9,/,/,/
COc1ccccc1NS(=O)(=O)c1cccc(NC(=O)Nc2ccc(Cl)cc2)c1,1,12,5,51*,5,-51,78*,4,103*
Nc1ncc(Br)cc1S(=O)(=O)NCCC(=O)Nc1cccc(Cl)c1,-1,2,0,11*,-4,/,17*,0,9
O=C(C(=O)N1CCN(Cc2ccccc2)CC1)c1c[nH]c2ccccc12,0,2,0,12*,14,-16,21*,-6,4
O=C(CSc1nc2ccc(Cl)cc2[nH]1)c1c[nH]c2ccccc12,-2,2,0,15*,-2,11,20*,-1,25*
Cc1ccc(OCc2cc(C(=O)NC3CCCCC3)no2)cn1,-2,0,4,-1,2,/,/,/,/
COc1cccc(-c2cc(NC=O)c3ncc(-c4cccc(C(=O)N(C)C)c4)n3c2)c1,2,/,0,0,-12,14,/,/,/
Cc1ccc(S(=O)(=O)N2C[C@H]3C(=O)C[C@@H](c4ccc(Cl)cc4)N(S(=O)(=O)c4ccc(C)cc4)[C@H]3C[C@H]2c2ccccc2)cc1,/,/,0,0,/,/,/,/,/
N#Cc1c(N)n(CCCN2CCOCC2)c2nc3ccccc3nc12,-1,2,0,0,7,12,/,/,/
Cc1ccc2nc(NC(=O)C3CCCN(S(=O)(=O)c4cccc5nonc45)C3)sc2c1 (configuration not stated),/,-2,/,/,/,/,/,/,/
N#Cc1ccc(-c2cccnc2)nc1SCc1ccc(Cl)c(Cl)c1,8,/,0,2,-35,/,/,/,/
CC1(C(=O)Nc2ccc3c(c2)OCCO3)CCN1C(=O)Cc1ccc(-c2ccccc2)cc1 (configuration not stated),0,/,1,0,4,-14,/,/,/
CCc1cc(=O)oc2cc(C)cc(OCC(=O)NC(Cc3c[nH]c4ccc(O)cc34)C(=O)O)c12 (configuration not stated),0,3,0,6.6*,1,/,9.7*,7,4
OCCNc1ncnc2c1ncn2[C@H]1CN(Cc2ccc3c(c2)OCO3)C[C@@H](CO)O1,1,/,0,0,18,-9,/,/,/
CCCc1c(NC(=O)Nc2ccc(F)cc2)cnn1-c1ccccc1,-2,0,0,7.1*,11,3,17*,-7,8
CCCCC#Cc1cncc(C(=O)NN)c1,1,0,0,5.7*,-7,-2,3,6,6
CCOC(=O)Cn1c(=NC(=O)c2cccs2)sc2cc(C(=O)OC)ccc21,1,-1,0,0,4,7,/,/,/
O=S1(=O)CC(N2CCN(c3ccccn3)CC2)CN1C1CCCCC1 (configuration not stated),/,/,0,-1,/,/,/,/,/
CC1CCN(CCOCCOc2ccc(Br)cc2Cl)CC1,0,4,2,1,1,/,/,/,/
O=C(Cc1ccc(Cl)c(Cl)c1)Nc1cccc(S(=O)(=O)N2CCOCC2)c1,-2,3,1,59*,5,-9,76*,0,65*
Cc1cc(Cl)cc(C)c1OCCCCCn1ccnc1,0,0,1,7.8*,4,/,19*,7,10
COc1ccc(N2CCN(C(=O)NCc3ccc(OC)c(OC)c3)CC2)cc1,0,-2,0,-1,-1,/,/,/,/
SMILES,MC4R barr agon,NTR1 agonist,aDG glyco up,TbMetRS inhib,MC4R antag cAMP,H9c2 TAG inh,Tb MetRS conf,Jurkat cytotox,TbMetRS FP orth
COc1cc(/C=C(\C#N)c2nc3ccccc3[nH]2)cc(OC)c1O,1,/,0,3,-1,15,/,/,/
COc1ccccc1CNC(=O)COc1cc(O)c2c(c1)OC(C)(C)CC2=O,0,/,0,0,1,/,/,/,/
O=C(CSCc1nc2ccccc2[nH]1)N1CCN(c2cccc(Cl)c2)CC1,-1,1,0,13*,9,/,26*,3,11
O=C(Nc1cccc(C(F)(F)F)c1)Nc1nnc([C@@H]2C[C@H](O)[C@@H](CO)O2)s1,-1,/,0,0,7,-7,/,/,/
O=C(CNC(=O)c1ccc(Cl)cc1Cl)OCC(=O)N1CCCC1,-1,1,0,0,22,1,/,/,/
CS(=O)(=O)N1CCN(c2ccccc2NC(=O)Nc2cccc(Cl)c2)CC1,-2,4,0,8.4*,-5,/,24*,-4,74*
CC(C)=NNc1cnnc2ccc([N+](=O)[O-])cc12,/,/,0,-1,/,/,/,/,/
Fc1ccccc1CSc1nc2ncc(Br)cc2[nH]1,3,1,0,5.9*,10,-3,14*,-4,17*
Cc1ccc(NC(=O)CCC(=O)OCc2ccc(Br)cc2)cc1,-2,-1,0,17*,0,/,26*,-6,12
CC1=C(C(=O)N(C(C)C)C(C)C)CC(CC(=O)NCCN2CCOCC2)C(=O)N1Cc1ccc(C(C)(C)C)cc1 (configuration not stated),/,/,0,-1,/,/,/,/,/
CC(C)C[C@H]1COc2cc(N3CCC[C@@H]3CO)ccc2S(=O)(=O)N1,/,/,0,-1,/,/,/,/,/
Cn1c(NCc2cccc(Br)c2)nc2ccccc21,-1,3,1,40*,6,-4,53*,8,29*
CSCCC(NS(=O)(=O)Cc1ccccc1)C(=O)NNc1ccccc1 (configuration not stated),/,/,0,-1,/,/,/,/,/
c1ccc(-c2csc(-c3ccncc3)n2)cc1,1,0,0,-1,-4,-3,/,/,/
Cc1nc2nc(SCc3nc4ccccc4[nH]3)[nH]c2cc1Br,-2,0,0,13*,-2,-1,18*,0,12
OC(c1ccccc1)c1ncc(-c2ccc(C(F)(F)F)cc2)[nH]1 (configuration not stated),-1,/,1,0,-1,0,/,/,/
COC(=O)c1ccc(CSc2nnc(Nc3ccc(C)cc3)s2)o1,3,4,0,7.5*,9,/,14*,1,8
CC(=O)NCCCOc1ccc([N+](=O)[O-])cc1Cl,-3,1,0,7.3*,11,/,14*,-1,5
